According to ChEMBL document CHEMBL1149147, “NR2B-selective N-methyl-D-aspartate antagonists: synthesis and evaluation of 5-substituted benzimidazoles” (J Med Chem, 2004):

How the values were obtained:
[1] = target: T1, Glutamate NMDA receptor; GRIN1/GRIN2B (Homo sapiens, UniProt Q05586+Q13224); assay: In vitro inhibition of Glu/Gly stimulated [Ca2+] influx in LtK-cells expressing the hNR1a/NR2B receptor; type: functional
Method in brief: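 Fluorescence readout of Ca2+ flux stimulated by glutamate/glycine in Ltk- cells stably expressing human NR1a/NR2B, measured as inhibition. IC50 is the geometric mean of at least n = 4, with 2×SEGM given.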

[2] = target: Voltage-gated inwardly rectifying potassium channel KCNH2 (Homo sapiens, UniProt Q12809); assay: In vitro inhibition of MK-499 binding to hERG in HEK293 cells; type: cell-based; conditions: read-out: IP
[3] = target: T1, Glutamate NMDA receptor; GRIN1/GRIN2B; assay: Compound was evaluated for in vitro inhibition of [3H][(E)-N-(2-methoxybenzyl)cinnamamidine binding to human NR1a/NR2B receptors expressed in LtK-cells; type: cell-based
[4] = target: T2, Adrenergic receptor alpha-1 (Rattus norvegicus, UniProt P15823+P23944+P43140); assay: In vitro inhibitory activity against alpha-1 adrenergic receptor binding to rat brain membranes; parameters: species or system Membrane
T2 sequence (P15823 whole entry): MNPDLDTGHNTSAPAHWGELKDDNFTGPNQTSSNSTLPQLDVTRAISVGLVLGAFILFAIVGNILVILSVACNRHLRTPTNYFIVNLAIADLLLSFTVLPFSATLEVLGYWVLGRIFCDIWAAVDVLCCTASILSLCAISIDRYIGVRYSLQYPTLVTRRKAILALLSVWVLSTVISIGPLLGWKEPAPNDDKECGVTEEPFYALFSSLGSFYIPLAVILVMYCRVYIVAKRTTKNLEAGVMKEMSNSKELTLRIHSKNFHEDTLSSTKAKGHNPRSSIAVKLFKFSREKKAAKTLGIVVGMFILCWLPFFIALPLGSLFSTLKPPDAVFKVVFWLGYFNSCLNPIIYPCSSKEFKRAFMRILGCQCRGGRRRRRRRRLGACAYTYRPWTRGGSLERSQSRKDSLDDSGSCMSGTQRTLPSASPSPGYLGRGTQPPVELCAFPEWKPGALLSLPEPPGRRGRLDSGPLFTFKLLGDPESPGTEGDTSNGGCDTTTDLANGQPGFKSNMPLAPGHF
T2 sequence (P23944 whole entry): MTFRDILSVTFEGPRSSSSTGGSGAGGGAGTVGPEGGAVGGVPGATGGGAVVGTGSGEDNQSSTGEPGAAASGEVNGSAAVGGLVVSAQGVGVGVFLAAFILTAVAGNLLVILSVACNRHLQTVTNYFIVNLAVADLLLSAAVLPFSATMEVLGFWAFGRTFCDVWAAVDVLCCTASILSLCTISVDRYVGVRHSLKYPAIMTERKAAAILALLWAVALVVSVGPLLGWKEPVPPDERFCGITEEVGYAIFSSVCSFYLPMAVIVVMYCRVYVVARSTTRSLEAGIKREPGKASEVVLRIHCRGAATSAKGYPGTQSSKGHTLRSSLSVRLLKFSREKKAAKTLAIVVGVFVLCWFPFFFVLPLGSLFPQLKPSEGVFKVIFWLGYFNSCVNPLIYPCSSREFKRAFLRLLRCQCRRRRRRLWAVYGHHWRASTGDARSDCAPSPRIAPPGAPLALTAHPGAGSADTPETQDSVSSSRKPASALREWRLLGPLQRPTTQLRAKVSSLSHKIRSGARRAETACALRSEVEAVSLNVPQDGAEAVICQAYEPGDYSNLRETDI
T2 sequence (P43140 whole entry): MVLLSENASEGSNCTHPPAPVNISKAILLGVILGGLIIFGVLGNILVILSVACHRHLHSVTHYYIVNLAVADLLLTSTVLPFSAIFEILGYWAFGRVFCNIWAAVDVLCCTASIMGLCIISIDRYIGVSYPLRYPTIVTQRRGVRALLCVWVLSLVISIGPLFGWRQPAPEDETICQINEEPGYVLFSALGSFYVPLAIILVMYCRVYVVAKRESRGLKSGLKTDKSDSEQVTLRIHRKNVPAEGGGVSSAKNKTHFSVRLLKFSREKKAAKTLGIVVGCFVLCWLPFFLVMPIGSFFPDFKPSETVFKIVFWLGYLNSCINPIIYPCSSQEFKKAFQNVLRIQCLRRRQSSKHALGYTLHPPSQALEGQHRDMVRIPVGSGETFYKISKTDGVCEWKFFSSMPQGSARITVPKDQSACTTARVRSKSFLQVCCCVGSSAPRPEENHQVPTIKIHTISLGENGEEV
Method in brief: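 Competition binding to α1-adrenergic receptors on membranes prepared from rat brain, using the prazosin binding assay. IC50 is the geometric mean of at least 4 determinations.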

[5] = Half-life in rats was determined; type: ADME, organism-based; conditions: rat, in vivo
Method in brief: (§1)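 Conscious male Sprague-Dawley rats (n = 3–4) given single doses: 2 mg/kg iv in 100% DMSO, or 10 mg/kg po by gavage in 1% methylcellulose. Plasma was sampled at multiple times up to 24 h. Interanimal variability was below 20%.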

[6] = Plasma clearance (in vivo) in mongrel dogs was determined; type: ADME, organism-based, Canis lupus familiaris; conditions: dog
Method in brief: (§2)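 Single doses in dogs (n = 2): 1 mg/kg iv in 100% DMSO, or 3 mg/kg po gavaged in 1% methylcellulose suspension. Plasma was sampled at multiple time points up to 24 h. Interanimal variability was below 20%.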

[7] = Plasma clearance (in vivo) in rats was determined; type: ADME, organism-based; conditions: rat; method in brief: as §1
[8] = Oral bioavailability in rat; type: ADME, organism-based; conditions: in vivo; method in brief: as §1
Rattus norvegicus = assay: Compound was evaluated in vivo for carrageenan induced mechanical hyperalgesia in rats, intravenously; type: functional
Method in brief: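 Male Sprague-Dawley rats (100–120 g) received 4.5 mg carrageenan in 0.15 mL saline intraplantar, or saline. Agent was given iv in 50% PEG-200/D5W (n = 6/dose) 15 min before the paw pressure read at 3 h. Threshold was taken as vocalization on an algometer.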

[9] = Half-life in mongrel dogs was determined; type: ADME, organism-based, Canis lupus familiaris; conditions: dog, in vivo; method in brief: as §2
[10] = Oral bioavailability in dog (mongrel); type: ADME, organism-based, Canis lupus familiaris; conditions: in vivo; method in brief: as §2

T1 sequence (Q13224 whole entry, other chains not shown): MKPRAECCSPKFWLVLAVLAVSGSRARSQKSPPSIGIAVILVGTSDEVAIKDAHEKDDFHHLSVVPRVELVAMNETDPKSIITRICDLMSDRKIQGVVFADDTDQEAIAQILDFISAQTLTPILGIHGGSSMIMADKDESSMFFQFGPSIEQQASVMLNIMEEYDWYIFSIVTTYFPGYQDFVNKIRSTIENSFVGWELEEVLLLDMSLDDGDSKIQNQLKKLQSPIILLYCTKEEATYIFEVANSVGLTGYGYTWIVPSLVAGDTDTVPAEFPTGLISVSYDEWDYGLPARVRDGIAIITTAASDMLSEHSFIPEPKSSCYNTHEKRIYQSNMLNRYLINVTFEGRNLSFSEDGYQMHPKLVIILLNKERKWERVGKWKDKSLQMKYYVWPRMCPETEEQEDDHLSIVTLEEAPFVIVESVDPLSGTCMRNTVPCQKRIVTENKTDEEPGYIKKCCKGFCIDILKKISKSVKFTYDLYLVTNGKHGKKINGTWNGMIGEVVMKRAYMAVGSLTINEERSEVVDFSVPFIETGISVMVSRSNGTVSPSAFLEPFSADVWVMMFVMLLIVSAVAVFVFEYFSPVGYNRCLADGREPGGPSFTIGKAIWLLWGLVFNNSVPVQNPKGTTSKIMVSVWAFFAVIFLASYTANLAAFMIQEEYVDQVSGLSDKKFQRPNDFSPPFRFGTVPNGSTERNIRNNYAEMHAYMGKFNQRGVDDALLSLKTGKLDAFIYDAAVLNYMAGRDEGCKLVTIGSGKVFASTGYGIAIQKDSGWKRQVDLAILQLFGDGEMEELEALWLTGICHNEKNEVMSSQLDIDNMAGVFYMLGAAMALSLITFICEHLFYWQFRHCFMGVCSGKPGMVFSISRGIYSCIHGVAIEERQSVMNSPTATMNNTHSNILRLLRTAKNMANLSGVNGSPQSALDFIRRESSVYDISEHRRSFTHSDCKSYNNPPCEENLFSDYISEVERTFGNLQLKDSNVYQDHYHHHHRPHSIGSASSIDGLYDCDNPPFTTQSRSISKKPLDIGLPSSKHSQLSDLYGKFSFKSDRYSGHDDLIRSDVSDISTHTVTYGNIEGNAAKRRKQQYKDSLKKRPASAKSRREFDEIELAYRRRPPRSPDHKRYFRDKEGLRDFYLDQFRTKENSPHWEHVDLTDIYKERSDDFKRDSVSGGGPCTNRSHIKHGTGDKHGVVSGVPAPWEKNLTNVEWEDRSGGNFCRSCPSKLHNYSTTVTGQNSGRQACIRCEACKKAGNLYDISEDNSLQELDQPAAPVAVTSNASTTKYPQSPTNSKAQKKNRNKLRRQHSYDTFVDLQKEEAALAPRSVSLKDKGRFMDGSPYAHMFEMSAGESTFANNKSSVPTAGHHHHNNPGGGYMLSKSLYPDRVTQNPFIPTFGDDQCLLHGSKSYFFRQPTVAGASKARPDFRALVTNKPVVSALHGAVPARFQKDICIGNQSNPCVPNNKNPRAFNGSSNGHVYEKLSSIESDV
Chain of Voltage-gated inwardly rectifying potassium channel KCNH2 (Q12809 whole entry): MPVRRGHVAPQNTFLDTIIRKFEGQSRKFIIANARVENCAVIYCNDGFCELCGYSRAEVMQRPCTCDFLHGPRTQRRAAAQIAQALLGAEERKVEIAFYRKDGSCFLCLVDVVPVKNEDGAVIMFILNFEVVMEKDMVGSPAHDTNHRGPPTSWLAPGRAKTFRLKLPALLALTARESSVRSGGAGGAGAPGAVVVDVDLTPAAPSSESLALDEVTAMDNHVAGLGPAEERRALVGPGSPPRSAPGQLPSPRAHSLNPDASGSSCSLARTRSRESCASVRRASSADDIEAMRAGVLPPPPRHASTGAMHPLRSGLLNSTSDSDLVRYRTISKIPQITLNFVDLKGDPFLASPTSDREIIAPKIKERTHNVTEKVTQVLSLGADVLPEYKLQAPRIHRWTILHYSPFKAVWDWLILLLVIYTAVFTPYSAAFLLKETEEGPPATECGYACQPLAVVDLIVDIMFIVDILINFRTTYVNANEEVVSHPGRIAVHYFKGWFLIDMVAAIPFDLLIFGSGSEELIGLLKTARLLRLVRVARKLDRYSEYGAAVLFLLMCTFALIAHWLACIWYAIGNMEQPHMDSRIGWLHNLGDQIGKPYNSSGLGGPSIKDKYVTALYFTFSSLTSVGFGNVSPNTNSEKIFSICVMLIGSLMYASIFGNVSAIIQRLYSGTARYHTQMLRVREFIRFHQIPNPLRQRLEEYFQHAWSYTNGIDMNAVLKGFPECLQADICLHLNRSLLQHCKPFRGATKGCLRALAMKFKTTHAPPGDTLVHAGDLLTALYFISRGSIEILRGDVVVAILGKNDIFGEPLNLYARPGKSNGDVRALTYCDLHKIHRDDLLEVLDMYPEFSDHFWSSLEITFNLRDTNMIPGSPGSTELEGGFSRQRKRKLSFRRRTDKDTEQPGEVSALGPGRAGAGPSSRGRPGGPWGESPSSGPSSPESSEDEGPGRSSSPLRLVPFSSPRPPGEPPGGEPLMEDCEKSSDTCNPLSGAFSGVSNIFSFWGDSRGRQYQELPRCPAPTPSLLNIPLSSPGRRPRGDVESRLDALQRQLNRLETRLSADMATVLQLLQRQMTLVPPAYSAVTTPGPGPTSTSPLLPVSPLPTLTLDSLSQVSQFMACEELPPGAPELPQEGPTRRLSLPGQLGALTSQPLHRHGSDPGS

Row | Structure (SMILES) | IC50 [1] [nM] | IC50 [2] [nM] | Ki [3] [nM] | IC50 [4] [nM] | half-life [5] [h] | clearance [6] [mL/min/kg] | clearance [7] [mL/min/kg] | bioavailability [8] [%] | Activity (Rattus norvegicus) [mg/kg] | half-life [9] [h] | bioavailability [10] [%]
1 | Oc1cccc2[nH]c(Cc3ccc(Oc4ccccc4)cc3)nc12 | 150 | 860 | 140 | 5500 |  |  |  |  |  |  | 
2 | Oc1ccc2[nH]c(CN3CCC(Cc4ccccc4F)CC3)nc2c1 | 9.7 | 2900 | 0.85 | 730 | 1 | 0.6 | 12.3 | 6.4 | <3 | 6.5 | 87
3 | Oc1ccc2[nH]c(CN3CCC(Cc4ccccc4)CC3)nc2c1 | 8.2 | 2600 |  | 670 | > 8 | 0.6 | 22.8 | 20 | 3.3 | 6.7 | 90
4 | c1ccc(CC2CCN(Cc3nc4ccccc4[nH]3)CC2)cc1 | 710 | 1400 | 420 | 2800 |  |  |  |  |  |  | 
5 | N#Cc1ccc2[nH]c(Cc3ccc(Oc4ccccc4)cc3)nc2c1 | 800 | 1100 | 790 | 3400 |  |  |  |  |  |  | 
6 | CC(=O)Nc1ccc2[nH]c(Cc3ccc(Oc4ccccc4)cc3)nc2c1 | 42 | 2600 | 93 | 20000 |  |  |  |  |  |  | 
7 | Oc1ccc2[nH]c(CN3CCC(Cc4ccc(F)cc4)CC3)nc2c1 | 12 | 500 | 1.1 | 620 |  |  |  |  |  |  | 
8 | Oc1ccc2[nH]c(CN3CCC(Cc4c(F)cccc4F)CC3)nc2c1 | 21 | 3000 | 0.82 | 2600 |  |  |  |  |  |  | 
9 | CCCS(=O)(=O)Nc1ccc2[nH]c(Cc3ccc(Oc4ccccc4)cc3)nc2c1 | 19 | 400 | 21 | 4800 |  |  |  |  |  |  | 
10 | O=[N+]([O-])c1ccc2[nH]c(Cc3ccc(Oc4ccccc4)cc3)nc2c1 | 6600 | 770 |  | 1200 |  |  |  |  |  |  | 
11 | COc1ccc2[nH]c(Cc3ccc(Oc4ccccc4)cc3)nc2c1 | 9200 |  | 8400 | 530 |  |  |  |  |  |  | 
